Data from ChEMBL document CHEMBL5346889, “Discovery of 4-oxo-N-phenyl-1,4-dihydroquinoline-3-carboxamide derivatives as novel anti-inflammatory agents for the treatment of acute lung injury and sepsis” (Eur J Med Chem, 2023).
Calls of active or inactive are those of the source. No cut-off for these calls is given here.

Experiments:
J774.A1 [1] = assay: Antiinflammatory activity in LPS-induced mouse J774.A1 cells assessed as inhibition of LPS-induced IL-6 release at 10 uM preincubated for 30 mins followed by LPS stimulation for 24 hrs by ELISA method; format: functional; settings: time 24.5 hrs
Procedure, shortened: (§1)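 J774A.1 macrophages pretreated 30 min at 10 μM, then challenged with LPS 0.5 μg/mL for 24 h at 37 °C, 5% CO2. Medium IL-6 and TNF-α measured by ELISA, normalized to total lysate protein.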

J774.A1 [2] = assay: Antiinflammatory activity in LPS-induced mouse J774.A1 cells assessed as inhibition of LPS-induced TNF-alpha release at 10 uM preincubated for 30 mins followed by LPS stimulation for 24 hrs by ELISA method; format: functional; settings: time 24.5 hrs; procedure, shortened: as §1
Mus musculus [3] = assay: Antiinflammatory activity in LPS-induced C57/BL6 mouse acute lung injury model assessed as decrease in TNF-alpha level in serum at 20 mg/kg via oral gavage preincubated for 30 mins followed by LPS stimulation for 6 hrs by ELISA; settings: time 6.5 hrs
Mus musculus [4] = assay: Protection against LPS-induced C57/BL6 mouse acute lung injury model assessed as improvement in structural distruption of lung tissue at 20 mg/kg via oral gavage preincubated for 30 mins followed by LPS stimulation for 6 hrs; format: functional, organism-based; settings: time 6.5 hrs
Procedure, shortened: (§2)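 Mice dosed 20 mg/kg by gavage (dexamethasone 20 mg/kg comparator), intratracheal LPS 5 mg/kg 30 min later, killed at 6 h. Right upper lobe fixed in paraformaldehyde, H&E; lung wet/dry ratio; BALF protein, total cells and neutrophils counted; n = 5 mice per group, mean ± SEM.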

Mus musculus [5] = assay: Antiinflammatory activity in LPS-induced C57/BL6 mouse acute lung injury model assessed as decrease in IL-6 level in BALF at 20 mg/kg via oral gavage preincubated for 30 mins followed by LPS stimulation for 6 hrs by ELISA; settings: time 6.5 hrs
Mus musculus [6] = assay: Antiinflammatory activity in LPS-induced C57/BL6 mouse acute lung injury model assessed as decrease in TNF-alpha expression level at 20 mg/kg via oral gavage preincubated for 30 mins followed by LPS stimulation for 6 hrs by RT-qPCR method; format: functional, organism-based; settings: time 6.5 hrs
Procedure, shortened: (§3)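 Male C57BL/6 mice, six weeks old, n = 8 per group. Dosed 20 mg/kg orally 30 min before intratracheal LPS 5 mg/kg; dexamethasone 20 mg/kg as comparator. Lung tissue collected 6 h after LPS. RNA extracted with TRIzol; IL-6 and TNF-α transcripts by RT-qPCR, normalized to β-actin; n = 5 mice per group, mean ± SEM.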

Mus musculus [7] = assay: Antiinflammatory activity in LPS-induced C57/BL6 mouse acute lung injury model assessed as decrease in TNF-alpha level in BALF at 20 mg/kg via oral gavage preincubated for 30 mins followed by LPS stimulation for 6 hrs by ELISA; settings: time 6.5 hrs
Mus musculus [8] = assay: Protection against LPS-induced C57/BL6 mouse acute lung injury model assessed as improvement in alveolar wall thickening at 20 mg/kg via oral gavage preincubated for 30 mins followed by LPS stimulation for 6 hrs; format: functional, organism-based; settings: time 6.5 hrs; procedure, shortened: as §2
Mus musculus [9] = assay: Protection against LPS-induced C57/BL6 mouse acute lung injury model assessed as reduction in number of neutrophils in BALF at 20 mg/kg via oral gavage preincubated for 30 mins followed by LPS stimulation for 6 hrs; format: functional, organism-based; settings: time 6.5 hrs; procedure, shortened: as §2
Mus musculus [10] = assay: Protection against LPS-induced C57/BL6 mouse acute lung injury model assessed as reduction in protein concentration in BALF at 20 mg/kg via oral gavage preincubated for 30 mins followed by LPS stimulation for 6 hrs; format: functional, organism-based; settings: time 6.5 hrs; procedure, shortened: as §2
Mus musculus [11] = assay: Antiinflammatory activity in LPS-induced C57/BL6 mouse acute lung injury model assessed as reduction in macrophage infiltration at 20 mg/kg via oral gavage preincubated for 30 mins followed by LPS stimulation for 6 hrs by immunohistochemical staining based analysis; format: functional, organism-based; settings: time 6.5 hrs
Procedure, shortened: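 Same ALI model: 20 mg/kg oral, intratracheal LPS 5 mg/kg 30 min later, lungs at 6 h. Paraffin sections given citrate (pH 6.5) antigen retrieval, 3% H2O2 and 5% BSA block, anti-F4/80 12 h at 4 °C, HRP secondary, DAB and hematoxylin; F4/80 positivity quantified; n = 5 per group.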

Mus musculus [12] = assay: Protection against LPS-induced C57/BL6 mouse acute lung injury model assessed as reduction in number of total cells in BALF at 20 mg/kg via oral gavage preincubated for 30 mins followed by LPS stimulation for 6 hrs; format: functional, organism-based; settings: time 6.5 hrs; procedure, shortened: as §2
Mus musculus [13] = assay: Protection against LPS-induced C57/BL6 mouse acute lung injury model assessed as reduction in lung wet/dry ratio at 20 mg/kg via oral gavage preincubated for 30 mins followed by LPS stimulation for 6 hrs; format: functional, organism-based; settings: time 6.5 hrs; procedure, shortened: as §2
Mus musculus [14] = assay: Antiinflammatory activity in LPS-induced C57/BL6 mouse acute lung injury model assessed as decrease in IL-6 expression level at 20 mg/kg via oral gavage preincubated for 30 mins followed by LPS stimulation for 6 hrs by RT-qPCR method; format: functional, organism-based; settings: time 6.5 hrs; procedure, shortened: as §3
Mus musculus [15] = assay: Antiinflammatory activity in LPS-induced C57/BL6 mouse acute lung injury model assessed as decrease in IL-6 level in serum at 20 mg/kg via oral gavage preincubated for 30 mins followed by LPS stimulation for 6 hrs by ELISA; settings: time 6.5 hrs
J774.A1 [16] = assay: Antiinflammatory activity in LPS-induced mouse J774.A1 cells assessed as inhibition of LPS-induced IL-6 release preincubated for 30 mins followed by LPS stimulation for 24 hrs by ELISA method; format: functional, cell-based
Procedure, shortened: (§4)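 Dose-response in J774A.1 cells: 30 min pretreatment at 10, 5, 2.5 or 1.25 μM, then LPS 0.5 μg/mL for 24 h. IL-6 and TNF-α by ELISA, normalized to lysate protein; IC50 from the dose-response; 3 independent experiments, mean ± SEM.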

J774.A1 [17] = assay: Cytotoxicity against mouse J774.A1 cells assessed as reduction in cell viability at 10 uM incubated for 24 hrs by MTT assay; format: functional, cell-based
Procedure, shortened: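 J774A.1 macrophages exposed to 10 μM for 24 h; MTT at 5 mg/mL added for 4 h; absorbance read at 490 nm; viability expressed as percent of DMSO control.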

J774.A1 [18] = assay: Antiinflammatory activity in LPS-induced mouse J774.A1 cells assessed as inhibition of LPS-induced TNF-alpha release preincubated for 30 mins followed by LPS stimulation for 24 hrs by ELISA method; format: functional, cell-based; procedure, shortened: as §4

| SMILES | inhibition at 10 µM (J774.A1 [1]) [%] | inhibition (J774.A1 [2]) | inhibition at 10 µM (J774.A1 [2]) [%] | further results |
| --- | --- | --- | --- | --- |
| COc1cc2ncnc(Oc3ccc(NC(=O)c4cn(-c5ccc(Cl)cc5)c5ccccc5c4=O)cc3)c2cc1OC | 30.5 | inactive |  |  |
| COc1cc2nccc(Oc3cccc(NC(=O)c4cn(-c5ccc(OC(F)(F)F)cc5)c5ccccc5c4=O)c3)c2cc1OC | 66.4 |  | 33.3 |  |
| COc1cc2ncnc(Oc3ccc(NC(=O)c4cn(-c5ccc(F)cc5)c5ccccc5c4=O)cc3)c2cc1OC | 57 |  | 48 |  |
| COc1cc2ncnc(Oc3cccc(NC(=O)c4cn(-c5ccc(Br)cc5F)c5ccccc5c4=O)c3)c2cc1OC |  | inactive |  | inhibition (J774.A1 [1]): inactive |
| COc1cc2nccc(Oc3cccc(NC(=O)c4cn(-c5ccc(F)c(Cl)c5)c5ccccc5c4=O)c3)c2cc1OC | 49.7 |  | 32.6 |  |
| C[C@@H]1C[C@H]2[C@@H]3CCC4=CC(=O)C=C[C@]4(C)[C@@]3(F)[C@@H](O)C[C@]2(C)[C@@]1(O)C(=O)CO |  |  |  | Activity (Mus musculus [3]): Active; Activity (Mus musculus [4]): Active; Activity (Mus musculus [5]): Active; Activity (Mus musculus [6]): Active; Activity (Mus musculus [7]): Active; Activity (Mus musculus [8]): Active; Activity (Mus musculus [9]): Active; Activity (Mus musculus [10]): Active; Activity (Mus musculus [11]): Active; Activity (Mus musculus [12]): Active; Activity (Mus musculus [13]): Active; Activity (Mus musculus [14]): Active; Activity (Mus musculus [15]): Active |
| COc1cc2nccc(Oc3cccc(NC(=O)c4cn(-c5ccc(Br)cc5)c5ccccc5c4=O)c3)c2cc1OC | 37.1 | inactive |  |  |
| COc1cc2nccc(Oc3ccc(NC(=O)c4cn(-c5ccc(Cl)cc5)c5ccccc5c4=O)cc3)c2cc1OC | 32 |  | 63.5 |  |
| COc1cc2nccc(Oc3cccc(NC(=O)c4cn(-c5ccc(Cl)cc5)c5ccccc5c4=O)c3)c2cc1OC | 60.2 | inactive |  |  |
| COc1cc2nccc(Oc3cccc(NC(=O)c4cn(-c5ccc(F)cc5)c5ccccc5c4=O)c3)c2cc1OC | 51.3 | inactive |  |  |
| COc1cc2nccc(Oc3ccc(NC(=O)c4cn(-c5ccc(Br)cc5)c5ccccc5c4=O)cc3)c2cc1OC | 41.7 |  | 71.7 |  |
| COc1cc2ncnc(Oc3ccc(NC(=O)c4cn(-c5ccc(Br)cc5F)c5ccccc5c4=O)cc3)c2cc1OC | 13.3 | inactive |  |  |
| COc1cc2ncnc(Oc3ccc(NC(=O)c4cn(-c5ccc(Br)cc5)c5ccccc5c4=O)cc3)c2cc1OC |  |  | 22.4 | inhibition (J774.A1 [1]): inactive |
| COc1cc2ncnc(Oc3cccc(NC(=O)c4cn(-c5ccc(F)cc5)c5ccccc5c4=O)c3)c2cc1OC | 45.4 | inactive |  |  |
| COc1cc2ncnc(Oc3ccc(NC(=O)c4cn(-c5ccc(OC(F)(F)F)cc5)c5ccccc5c4=O)cc3)c2cc1OC | 35.9 |  | 54.9 |  |
| COc1cc2nccc(Oc3cccc(NC(=O)c4cn(-c5ccc(Br)cc5F)c5ccccc5c4=O)c3)c2cc1OC | 52.9 | inactive |  |  |
| COc1cc2ncnc(Oc3cccc(NC(=O)c4cn(-c5ccc(OC(F)(F)F)cc5)c5ccccc5c4=O)c3)c2cc1OC | 10.4 |  | 7.66 |  |
| COc1cc2nccc(Oc3ccc(NC(=O)c4cn(-c5ccc(F)c(Cl)c5)c5ccccc5c4=O)cc3)c2cc1OC | 62.2 |  | 67.7 |  |
| COc1cc2ncnc(Oc3cccc(NC(=O)c4cn(-c5ccc(Br)cc5)c5ccccc5c4=O)c3)c2cc1OC | 20.4 | inactive |  |  |
| COc1cc2ncnc(Oc3ccc(NC(=O)c4cn(-c5ccccc5)c5ccccc5c4=O)cc3)c2cc1OC | 38.1 |  | 30.5 |  |
| COc1cc2nccc(Oc3ccc(NC(=O)c4cn(-c5ccc(Br)cc5F)c5ccccc5c4=O)cc3)c2cc1OC | 26.7 | inactive |  |  |
| COc1cc2ncnc(Oc3cccc(NC(=O)c4cn(-c5ccc(Cl)cc5)c5ccccc5c4=O)c3)c2cc1OC | 32.3 | inactive |  |  |
| COc1cc2nccc(Oc3cccc(NC(=O)c4cn(-c5ccccc5)c5ccccc5c4=O)c3)c2cc1OC | 44.8 | inactive |  |  |
| COc1cc2nccc(Oc3ccc(NC(=O)c4cn(-c5ccc(F)cc5)c5ccccc5c4=O)cc3)c2cc1OC | 77.4 |  | 83.1 | IC50 (J774.A1 [16]): 2.33 µM; inhibition (J774.A1 [16]; dose 1.25-10 µM, time 24.5 hrs): Dose-Dependent Effect; Activity (J774.A1 [17]): inactive; IC50 (J774.A1 [18]): 3.46 µM; inhibition (J774.A1 [18]; dose 1.25-10 µM, time 24.5 hrs): Dose-Dependent Effect |
| COc1cc2ncnc(Oc3cccc(NC(=O)c4cn(-c5ccc(F)c(Cl)c5)c5ccccc5c4=O)c3)c2cc1OC | 33.9 |  | 36 |  |
| COc1cc2ncnc(Oc3ccc(NC(=O)c4cn(-c5ccc(F)c(Cl)c5)c5ccccc5c4=O)cc3)c2cc1OC | 39.6 |  | 48 |  |
| COc1cc2ncnc(Oc3cccc(NC(=O)c4cn(-c5ccccc5)c5ccccc5c4=O)c3)c2cc1OC | 42.4 | inactive |  |  |
| COc1cc2nccc(Oc3ccc(NC(=O)c4cn(-c5ccc(OC(F)(F)F)cc5)c5ccccc5c4=O)cc3)c2cc1OC | 50.5 |  | 67.6 |  |
